This is an account of results in ChEMBL document CHEMBL1138275, “Activity of sulfonium bisphosphonates on tumor cell lines” (J Med Chem, 2007).

pIC50: −log10 of the molar value.

In one assay the test system is NCI-H460. The experiment in a line: Growth inhibition of human NCI-H460 cells after 4 days by MTT assay. The assay is classed as functional, cell-based. The settings on record: NCI-H460, 96 h; for pIC50: read-out: IC50; for IC50: read-out: pIC50 (converted). In a few lines: (§1)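 Cell lines from NCI, grown in RPMI-1640 with 2 mM L-glutamine and 10% FBS at 37 °C, 5% CO2, 100% humidity. Aqueous 0.01 M stocks, half-log serial dilutions in medium, typically 316 µM to 10 nM. 5000 cells/well exposed 4 days. MTT added for 2 h, detergent lysis, overnight dark at room temperature, A600 read. IC50 from rectangular hyperbolic fit of percent inhibition.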

For the next assay, the system named is MCF7. The assay is described as follows: Growth inhibition of human MCF7 cells after 4 days by MTT assay. The class given is functional, cell-based. The settings on record: MCF7, 96 h; for pIC50: read-out: IC50; for IC50: read-out: pIC50 (converted). In general terms: Formazan colour is commonly taken as a measure of viable cells.
Another assay concerns SF-268. The experiment in a line: Growth inhibition of human SF268 cells after 4 days by MTT assay. The assay is classed as functional, cell-based. The following applies: SF-268, 96 h; for pIC50: read-out: IC50; for IC50: read-out: pIC50 (converted). In a few lines: as §1
Assay [1] has as its target T1, Farnesyl pyrophosphate synthase (Homo sapiens, UniProt P14324).
T1 sequence (P14324 whole entry): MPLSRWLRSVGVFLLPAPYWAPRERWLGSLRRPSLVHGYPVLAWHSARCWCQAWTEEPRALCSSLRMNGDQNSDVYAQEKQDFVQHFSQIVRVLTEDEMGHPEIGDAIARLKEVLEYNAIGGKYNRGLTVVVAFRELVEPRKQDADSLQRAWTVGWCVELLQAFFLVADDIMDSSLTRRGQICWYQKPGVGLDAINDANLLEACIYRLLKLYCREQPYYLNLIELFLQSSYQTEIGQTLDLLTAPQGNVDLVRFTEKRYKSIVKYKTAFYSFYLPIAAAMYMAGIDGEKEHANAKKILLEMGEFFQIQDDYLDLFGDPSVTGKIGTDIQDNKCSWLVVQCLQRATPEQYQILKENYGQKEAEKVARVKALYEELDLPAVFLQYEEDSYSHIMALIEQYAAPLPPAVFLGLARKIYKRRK
The experiment in a line: Inhibition of human FPPS. The following applies: for pIC50: read-out: IC50.

In general, pIC50 refers to the IC50 on a negative log10 scale, so that one unit is a factor of ten. Take `CCCCCCCCCCCCCCCCCCCC[S+](C)CC(P(=O)([O-])O)P(=O)(O)O` (stereo not given): the pIC50 with NCI-H460 is 5.94; in the assay on MCF7 it was 6.02; with SF-268, 5.83; in assay [1] it was 4.56. Also, the IC50 with NCI-H460 was 1.26 µM; in the assay on MCF7, 1 µM; in the assay on SF-268, 1.58 µM; in assay [1] (read-out: pIC50 (converted)) it was 0.251 µM.
Regarding `CCCCCCCCCC[S+](C)CC(P(=O)([O-])O)P(=O)(O)O` (stereo not given), the negative-log IC50 (pIC50) in the assay on NCI-H460 was 6.49; with MCF7, 6.21; with SF-268, 6.43; in assay [1], 6.62. Besides, the IC50 with NCI-H460 is 0.316 µM; with MCF7, 0.631 µM; in the assay with SF-268, 0.398 µM.
Take `CCCCCCCCCCCCCC[S+](C)CC(P(=O)([O-])O)P(=O)(O)O` (stereo not given): the pIC50 is 6.32 in the assay on NCI-H460, 4.96 in the assay on MCF7, 6.06 with SF-268 and 5.07 in assay [1]. Also, the IC50 in the assay on NCI-H460 is 0.501 µM; with MCF7, 10 µM; with SF-268 it was 0.794 µM.
Turning to `C[S+](CCc1ccccc1)CCC(O)(P(=O)([O-])O)P(=O)(O)O` (stereo not given), the pIC50 in the assay on NCI-H460 is 3.74; in the assay on MCF7, 3.60; with SF-268, 3.70.
In the case of `CCCCCCCCCCCC[S+](C)CC(P(=O)([O-])O)P(=O)(O)O` (stereo not given), in the assay on NCI-H460, the pIC50 was 6.68 and the IC50 is 0.2 µM. Further, in the assay on SF-268, the pIC50 is 6.54 and the IC50 was 0.316 µM.
Regarding `C[S+](C)CC(O)(P(=O)([O-])O)P(=O)(O)O` (stereo not given), the pIC50 is 3.72 in the assay on NCI-H460, 3.70 in the assay with MCF7, 3.77 with SF-268 and 5.99 in assay [1]. The IC50 was 200 µM in the assay on NCI-H460, 200 µM in the assay on MCF7 and 158 µM in the assay with SF-268.
`C[S+](CCCc1ccccc1)CC(P(=O)([O-])O)P(=O)(O)O` (stereo not given): the values for the negative-log IC50 (pIC50) in the assay on NCI-H460, with MCF7 and in the assay with SF-268 were 4.26, 4.24 and 4.31, respectively. For the same molecule, the figures for the IC50 in the assay on NCI-H460, in the assay on MCF7 and in the assay on SF-268 were 50.1 µM, 63.1 µM and 50.1 µM, respectively.
With `O=P([O-])(O)C(O)(C[S+]1CCCCC1)P(=O)(O)O` (stereo not given), the negative-log IC50 (pIC50) with NCI-H460 is 3.68; in the assay with MCF7, 3.52; in the assay on SF-268, 3.62. Also, the values for the IC50 in the assay with NCI-H460, in the assay with MCF7 and in the assay on SF-268 were 200 µM, 316 µM and 251 µM, respectively.
Turning to `C[S+](C)CCC(O)(P(=O)([O-])O)P(=O)(O)O` (stereo not given), the pIC50 in the assay on NCI-H460 is 4.02; in the assay on MCF7 it was 3.59; with SF-268, 4.00; in assay [1], 5.05.
With `O=P([O-])(O)C(O)(CC[S+]1CCCCC1)P(=O)(O)O` (stereo not given), the pIC50 was 3.45 in the assay with NCI-H460, 3.29 with MCF7 and 3.37 in the assay on SF-268. The IC50 is 316 µM with NCI-H460, 501 µM with MCF7 and 398 µM with SF-268.
Consider `CCCCC[S+](C)CC(P(=O)([O-])O)P(=O)(O)O` (stereo not given), for which the pIC50 with NCI-H460 is 3.89; with MCF7, 3.65; in the assay on SF-268 it was 3.72; in assay [1], 5.97.
For `O=P([O-])(O)C(C[S+]1CCCC1)P(=O)(O)O` (stereo not given), the pIC50 with NCI-H460 was 4.08; in the assay on MCF7, 4.02; in the assay with SF-268, 4.06. Also, the IC50 is 79.4 µM with NCI-H460, 100 µM in the assay on MCF7 and 79.4 µM in the assay with SF-268.
With `CCCCCCCC[S+](C)CCC(O)(P(=O)([O-])O)P(=O)(O)O` (stereo not given), the negative logarithm of the IC50 (pIC50) was 4.59 in the assay on NCI-H460, 4.49 with MCF7 and 4.69 with SF-268. For the same molecule, the IC50 in the assay on NCI-H460 was 25.1 µM; in the assay with MCF7, 31.6 µM; in the assay on SF-268, 20 µM.
With `O=P([O-])(O)C(O)(CC[S+]1CCC(c2ccccc2)C1)P(=O)(O)O` (stereo not given), the pIC50 in the assay with NCI-H460 is 3.61; with MCF7, 3.47; in the assay on SF-268, 3.58. Further, the IC50 in the assay with NCI-H460 is 251 µM; with MCF7, 316 µM; in the assay on SF-268 it was 251 µM.
Consider `CCCCCCCCCCCCCCCCCC[S+](C)CC(P(=O)([O-])O)P(=O)(O)O` (stereo not given), for which the pIC50 in the assay on NCI-H460 is 5.91; in the assay with MCF7 it was 5.85; with SF-268 it was 5.77; in assay [1], 5.13. Moreover, the IC50 in the assay on NCI-H460 was 1.26 µM; in the assay on MCF7, 1.26 µM; in the assay on SF-268 it was 1.58 µM.
For the molecule `CCCCCCCCCCCCC[S+](C)CC(P(=O)([O-])O)P(=O)(O)O` (stereo not given), the pIC50 in the assay on NCI-H460 was 5.47; with MCF7, 5.55; with SF-268, 5.51.
